From ChEMBL document CHEMBL3745659, “Synthesis and Characterization of 4,11-Diaminoanthra[2,3-b]furan-5,10-diones: Tumor Cell Apoptosis through tNOX-Modulated NAD(+)/NADH Ratio and SIRT1” (J Med Chem, 2015)
pIC50: −log10 of the molar value. Active and inactive are the calls of the source. The rule behind the calls is not given here.

Columns and labels:
[1] = target: T1, Ecto-NOX disulfide-thiol exchanger 2 (Homo sapiens) (UniProt Q16206); assay: Inhibition of tNOX in human AGS cells assessed as reduction in cell migration; assay type: cell-based
T1 sequence (whole entry): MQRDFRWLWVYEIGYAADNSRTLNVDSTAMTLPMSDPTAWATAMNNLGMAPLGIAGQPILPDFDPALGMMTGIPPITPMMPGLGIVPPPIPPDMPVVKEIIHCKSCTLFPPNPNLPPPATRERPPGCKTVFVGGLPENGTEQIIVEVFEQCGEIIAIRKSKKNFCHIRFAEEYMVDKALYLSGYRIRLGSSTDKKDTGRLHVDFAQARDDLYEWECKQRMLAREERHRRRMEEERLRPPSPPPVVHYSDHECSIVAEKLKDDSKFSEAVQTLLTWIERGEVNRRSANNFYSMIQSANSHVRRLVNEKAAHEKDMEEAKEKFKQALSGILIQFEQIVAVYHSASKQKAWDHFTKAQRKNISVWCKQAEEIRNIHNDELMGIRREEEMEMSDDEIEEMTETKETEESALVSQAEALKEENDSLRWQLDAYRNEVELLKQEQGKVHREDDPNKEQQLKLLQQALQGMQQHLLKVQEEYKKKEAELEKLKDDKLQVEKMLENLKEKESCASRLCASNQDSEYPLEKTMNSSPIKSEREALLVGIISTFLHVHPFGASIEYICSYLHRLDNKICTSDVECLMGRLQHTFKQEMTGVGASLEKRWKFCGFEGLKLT

[2] = tested on: CCRF-CEM; assay: Antiproliferative activity against human CEM cells after 72 hrs by MTT assay; assay type: functional, cell-based
[3] = tested on: HeLa; assay: Antiproliferative activity against human HeLa cells after 72 hrs by MTT assay; assay type: functional, cell-based
[4] = Antiproliferative activity against human HCT116 cells after 72 hrs by MTT assay; assay type: functional, cell-based; details: HCT-116, 72 h
[5] = tested on: K562; assay: Antiproliferative activity against human K562 cells after 72 hrs by MTT assay; assay type: functional, cell-based; details: K562, 72 h
[6] = Antiproliferative activity against human K562/4 cells after 72 hrs by MTT assay; assay type: functional, cell-based; details: K562/4, 72 h
[7] = Drug uptake in human K562/4 cells at 3 uM incubated for 2 hrs in presence of verapamil by flow cytometric analysis; assay type: ADME, cell-based; details: k562/4, 2 h
In short: (§1)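 K562 and K562/4 cells incubated 2 h with 3 µM compound; uptake measured by flow cytometry as ratios (arbitrary units) of mean fluorescence channels of the histograms; verapamil (10 µM), a Pgp transport blocker, added 30 min before compound where used.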

[8] = tested on: K562; assay: Drug uptake in human K562 cells at 3 uM incubated for 2 hrs in presence of verapamil by flow cytometric analysis; assay type: ADME, cell-based; details: k562, 2 h; in short: as §1
[9] = tested on: AGS; assay: Induction of apoptosis in human AGS cells assessed as necrotic cells at 0.1 uM after 24 hrs by annexin V-FITC staining-based flow cytometric analysis (Rvb=0.9%); assay type: functional
In short: (§2)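 AGS cells exposed to compound for 24 h; Annexin V-FITC staining and flow cytometry used to give percentage of apoptotic cells; mean ± S.E. from at least three independent experiments.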

[10] = tested on: AGS; assay: Induction of apoptosis in human AGS cells assessed as necrotic cells at 1 uM after 24 hrs by annexin V-FITC staining-based flow cytometric analysis (Rvb=0.9%); assay type: functional; in short: as §2
[11] = tested on: AGS; assay: Induction of apoptosis in human AGS cells assessed as late apoptotic cells at 0.1 uM after 24 hrs by annexin V-FITC staining-based flow cytometric analysis (Rvb=0.3%); assay type: functional; in short: as §2
[12] = tested on: AGS; assay: Induction of apoptosis in human AGS cells assessed as late apoptotic cells at 1 uM after 24 hrs by annexin V-FITC staining-based flow cytometric analysis (Rvb=0.3%); assay type: functional; in short: as §2
[13] = tested on: AGS; assay: Induction of apoptosis in human AGS cells assessed as early apoptotic cells at 1 uM after 24 hrs by annexin V-FITC staining-based flow cytometric analysis (Rvb=7.2%); assay type: functional; in short: as §2
[14] = tested on: AGS; assay: Induction of apoptosis in human AGS cells assessed as viable cells at 0.05 uM after 24 hrs by annexin V-FITC staining-based flow cytometric analysis (Rvb=91.5%); assay type: functional; details: read-out: Activity; in short: as §2
[15] = tested on: AGS; assay: Induction of apoptosis in human AGS cells assessed as viable cells at 0.1 uM after 24 hrs by annexin V-FITC staining-based flow cytometric analysis (Rvb=91.5%); assay type: functional; details: read-out: Activity; in short: as §2
[16] = tested on: AGS; assay: Induction of apoptosis in human AGS cells assessed as viable cells at 1 uM after 24 hrs by annexin V-FITC staining-based flow cytometric analysis (Rvb=91.5%); assay type: functional; details: read-out: Activity; in short: as §2
[17] = tested on: AGS; assay: Upregulation of phosphorylated p53 level in human AGS cells at 1 and 5 uM after 24 hrs by Western blot analysis; assay type: functional, cell-based
[18] = tested on: AGS; assay: Upregulation of caspase3-directed PARP cleavage in human AGS cells at 5 uM after 24 hrs by Western blot analysis; assay type: functional, cell-based
[19] = tested on: AGS; assay: Downregulation of Bid protein level in human AGS cells after 24 hrs by Western blot analysis; assay type: functional, cell-based
[20] = tested on: AGS; assay: Downregulation of tNOX protein level in human AGS cells at 0.1 to 0.5 uM after 24 hrs by Western blot analysis; assay type: functional, cell-based
[21] = tested on: AGS; assay: Increase in intracellular NAD+/NADH ratio in human AGS cells at 5 uM incubated for 5 mins; assay type: functional, cell-based
[22] = tested on: AGS; assay: […] in human AGS cells assessed as downregulation of N-Cad after 24 hrs by Western blot analysis; assay type: functional, cell-based
[23] = tested on: AGS; assay: […] in human AGS cells assessed as downregulation of beta-catenin after 24 hrs by Western blot analysis; assay type: functional, cell-based
[24] = tested on: MRC5; assay: Antiproliferative activity against human MRC5 cells after 72 hrs by cell impedance based study; details: MRC5, 72 h
[25] = Antiproliferative activity against mouse NIH/3T3 cells after 48 hrs by cell impedance based study; details: NIH3T3, 48 h
[26] = tested on: L1210; assay: Antiproliferative activity against mouse L1210 cells after 72 hrs by MTT assay; details: L1210, 72 h

inhibition [1]: Active
pIC50 [2]: 6.72
pIC50 [3]: 6.77
pIC50 [5]: 6.68
Drug uptake [7]: Active
Drug uptake [8]: Active
pIC50 [26]: 7.00
SMILES: CNCCNc1c2c(c(NCCNC)c3occc13)C(=O)c1ccccc1C2=O
pIC50 [4]: 7.00
pIC50 [6]: 6.82
Activity [9]: 10.2%
Activity [10]: 15.4%
Activity [11]: 1.5%
Activity [12]: 1.3%
Activity [13]: 21.6%
viability at 0.05 µM [14]: 78.9%
viability at 0.1 µM [15]: 63.2%
viability at 1 µM [16]: 61.6%
Activity [17]: Active
Activity [18]: Active
Activity [19]: Active
Activity [20]: Active
Activity [21]: inactive
Activity [22]: Active
Activity [23]: Active
pIC50 [24]: 6.11
pIC50 [25]: 6.64
